According to ChEMBL document CHEMBL4834399, “Pharmacokinetics of Eleven Kratom Alkaloids Following an Oral Dose of Either Traditional or Commercial Kratom Products in Rats” (J Nat Prod, 2021):

What was measured:
[1] = Tmax in Sprague-Dawley rat plasma at 0.79 mg/kg, po administered as LKT formulation measured for 24 hrs by UPLC-MS/MS analysis; format: ADME, organism-based
Outline: (§1)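 Jugular-cannulated male SD rats (225 ± 25 g, n = 4) were fasted 12–16 h and given one oral gavage of LKT (366 mg/kg) or OPMS liquid (0.8 mL/kg) in water at 4 mL/kg, with dosing normalized to MTG human equivalent dose. Plasma was sampled from predose to 24 h and measured by UPLC–MS/MS (LLOQ 1 ng/mL). Cmax and Tmax were read from the observed data; Cmax/dose was also reported. Mean ± SEM.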

[2] = Cmax in Sprague-Dawley rat plasma at 0.79 mg/kg, po administered as LKT formulation measured for 24 hrs by UPLC-MS/MS analysis; format: ADME, organism-based; design: route oral, time 24 hrs, dose 0.79 mg/kg; outline: as §1
[3] = Tmax in Sprague-Dawley rat plasma at 1.23 mg/kg, po administered as OPMS liquid formulation measured for 24 hrs by UPLC-MS/MS analysis; format: ADME, organism-based; outline: as §1
[4] = Cmax in Sprague-Dawley rat plasma at 1.23 mg/kg, po administered as OPMS liquid formulation measured for 24 hrs by UPLC-MS/MS analysis; format: ADME, organism-based; design: route oral, time 24 hrs, dose 1.23 mg/kg; outline: as §1
[5] = Drug uptake in Sprague-Dawley rat plasma at 0.79 mg/kg, po administered as LKT formulation measured within 1 hrs by UPLC-MS/MS analysis; format: ADME, organism-based; outline: as §1
[6] = Drug uptake in Sprague-Dawley rat plasma at 1.23 mg/kg, po administered as OPMS liquid formulation measured within 1 hrs by UPLC-MS/MS analysis; format: ADME, organism-based; outline: as §1
[7] = Stability of the compound in rat plasma assessed as drug recovery; format: ADME, cell-free
[8] = Stability of the compound in water-methanol mixture (1:1) assessed as drug recovery; format: physicochemical; details: buffer
[9] = AUC(0 to 24 hrs) in Sprague-Dawley rat plasma at <0.1 mg/kg, po administered as OPMS liquid formulation measured for 24 hrs by UPLC-MS/MS analysis; format: ADME, organism-based; design: route oral, time 24 hrs, dose <0.1
[10] = Cmax in Sprague-Dawley rat plasma at <0.1 mg/kg, po administered as OPMS liquid formulation measured for 24 hrs by UPLC-MS/MS analysis; format: ADME, organism-based; design: route oral, time 24 hrs, dose <0.1; outline: as §1
[11] = Tmax in Sprague-Dawley rat plasma at <0.1 mg/kg, po administered as OPMS liquid formulation measured for 24 hrs by UPLC-MS/MS analysis; format: ADME, organism-based; outline: as §1
[12] = AUC(0 to 24 hrs) in Sprague-Dawley rat plasma at <0.1 mg/kg, po administered as LKT formulation measured for 24 hrs by UPLC-MS/MS analysis; format: ADME, organism-based; design: route oral, time 24 hrs, dose <0.1
[13] = Cmax in Sprague-Dawley rat plasma at <0.1 mg/kg, po administered as LKT formulation measured for 24 hrs by UPLC-MS/MS analysis; format: ADME, organism-based; design: route oral, time 24 hrs, dose <0.1; outline: as §1
[14] = Tmax in Sprague-Dawley rat plasma at <0.1 mg/kg, po administered as LKT formulation measured for 24 hrs by UPLC-MS/MS analysis; format: ADME, organism-based; outline: as §1
[15] = Cmax in Sprague-Dawley rat plasma at […], po administered as OPMS liquid formulation measured for 24 hrs by UPLC-MS/MS analysis; format: ADME, organism-based; design: route oral, time 24 hrs, dose 0.18 mg/kg
[16] = Tmax in Sprague-Dawley rat plasma at […], po administered as OPMS liquid formulation measured for 24 hrs by UPLC-MS/MS analysis; format: ADME, organism-based; details: dose 0.18 mg/kg
[17] = Dose normalized AUC(0 to 24 hrs) in Sprague-Dawley rat plasma at 0.13 mg/kg, po administered as LKT formulation measured for 24 hrs by UPLC-MS/MS analysis; format: ADME, organism-based; details: in vivo
[18] = Dose normalized Cmax in Sprague-Dawley rat plasma at 0.13 mg/kg, po administered as LKT formulation measured for 24 hrs by UPLC-MS/MS analysis; format: ADME, organism-based; details: in vivo; outline: as §1
[19] = AUC(0 to 24 hrs) in Sprague-Dawley rat plasma at 0.13 mg/kg, po administered as LKT formulation measured for 24 hrs by UPLC-MS/MS analysis; format: ADME, organism-based; design: route oral, time 24 hrs, dose 0.13 mg/kg
[20] = Tmax in Sprague-Dawley rat plasma at 0.13 mg/kg, po administered as LKT formulation measured for 24 hrs by UPLC-MS/MS analysis; format: ADME, organism-based; outline: as §1
[21] = AUC(0 to 24 hrs) in Sprague-Dawley rat plasma at […], po administered as OPMS liquid formulation measured for 24 hrs by UPLC-MS/MS analysis; format: ADME, organism-based; design: route oral, dose 0.18 mg/kg, time 24 hrs
[22] = Dose normalized Cmax in Sprague-Dawley rat plasma at […], po administered as OPMS liquid formulation measured for 24 hrs by UPLC-MS/MS analysis; format: ADME, organism-based; details: in vivo, dose 0.18 mg/kg
[23] = Dose normalized AUC(0 to 24 hrs) in Sprague-Dawley rat plasma at […], po administered as OPMS liquid formulation measured for 24 hrs by UPLC-MS/MS analysis; format: ADME, organism-based; details: in vivo, dose 0.18 mg/kg
[24] = Dose normalized Cmax in po dosed rat plasma; format: ADME, organism-based; details: in vivo
[25] = Dose normalized AUC(0-24 hrs) in po dosed rat plasma; format: ADME, organism-based; details: in vivo

## CC[C@H]1CN2CCc3c([nH]c4cccc(OC)c34)[C@@H]2C[C@@H]1/C(=C\OC)C(=O)OC
[1]
  Tmax: 10 min
[2]
  Cmax: 2.9 ng/mL
[3]
  Tmax: 5 min
[4]
  Cmax: 2.9 ng/mL
[5]
  concentration at 1 h: < 1 ng/mL
[6]
  concentration at 1 h: < 1 ng/mL
[7]
  Drug recovery: > 90%
[8]
  Drug recovery: > 80%

## CC[C@@H]1CN2CC[C@@]3(O)C(=Nc4cccc(OC)c43)[C@@H]2C[C@@H]1/C(=C\OC)C(=O)OC
[9]
  AUC(0-t) at 24 h: 41 ng·h/mL
[10]
  Cmax: 4 ng/mL
[11]
  Tmax: 3.1 h
[12]
  AUC(0-t) at 24 h: 17.4 ng·h/mL
[13]
  Cmax: 4.3 ng/mL
[14]
  Tmax: 54 min
[7]
  Drug recovery: > 90%
[8]
  Drug recovery: > 80%

## CC[C@@H]1CN2CCc3c([nH]c4ccccc34)[C@@H]2C[C@@H]1/C(=C\OC)C(=O)OC [CORYNANRHEIDINE]
[15]
  Cmax at 24 h: 3.1 ng/mL
[16]
  Tmax at 24 h: 3.1 h
[17]
  AUC/dose: 63.1 kg·ng·h/mL/mg
[18]
  Cmax/dose: 14 kg·ng/mL/mg
[19]
  AUC(0-t) at 24 h: 8.2 ng·h/mL
[20]
  Tmax: 1 h
[21]
  AUC(0-t) at 24 h: 30.4 ng·h/mL
[22]
  Cmax/dose: 15.6 kg·ng/mL/mg
[23]
  AUC/dose: 152.2 kg·ng·h/mL/mg
[24]
  Cmax/dose: 10.7 ng/mL
[25]
  AUC/dose: 138.8 kg·ng·h/mL/mg
[7]
  Drug recovery: > 90%
[8]
  Drug recovery: > 80%

## CC[C@@H]1CN2CC[C@]3(C(=O)Nc4ccccc43)[C@@H]2C[C@@H]1/C(=C\OC)C(=O)OC [CORYNOXINE B]
[7]
  Drug recovery: > 90%
[8]
  Drug recovery: > 80%

## CC[C@@H]1CN2CC[C@@]3(C(=O)Nc4ccccc43)[C@@H]2C[C@@H]1/C(=C\OC)C(=O)OC [CORYNOXINE]
[7]
  Drug recovery: > 90%
[8]
  Drug recovery: > 80%
